Experimental data published in ChEMBL document CHEMBL4261530, “Rational design and synthesis of novel phenylsulfonyl-benzamides as anti-prostate cancer agents” (Medchemcomm, 2017).

Experiments:
VCaP [1] = experiment: Antiproliferative activity against human VCaP cells after 96 hrs by propidium iodide staining-based fluorescence assay; type: functional, cell-based
LNCaP [2] = experiment: Potency index, ratio of enzalutamide IC50 to test compound IC50 for human LNCAP cells; type: functional
CWR22R [3] = experiment: Antiproliferative activity against human 22Rv1 cells after 96 hrs by propidium iodide staining-based fluorescence assay; type: functional, cell-based
DU-145 [4] = experiment: Potency index, ratio of enzalutamide IC50 to test compound IC50 for human DU145 cells; type: functional
DU-145 [5] = experiment: Antiproliferative activity against human DU145 cells after 96 hrs by propidium iodide staining-based fluorescence assay; type: functional, cell-based
LNCaP [6] = experiment: Antiproliferative activity against human LNCAP cells after 96 hrs by propidium iodide staining-based fluorescence assay; type: functional, cell-based
CWR22R [7] = experiment: Potency index, ratio of enzalutamide IC50 to test compound IC50 for human 22Rv1 cells; type: functional
VCaP [8] = experiment: Potency index, ratio of enzalutamide IC50 to test compound IC50 for human VCaP cells; type: functional
HEK293 = experiment: Cytotoxicity against HEK293 cells assessed as reduction in cell viability at 10 uM after 24 hrs by CellTiter-Blue assay relative to control; type: cell-based; details: human, hek293, 24 h
Procedure, shortened: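 HEK293 cells in DMEM with 10% FBS and 2 mM L-glutamine, seeded at 100,000 cells/ml and treated after 24 h at 10 µM for 24 h. […] Cell Titer Blue added for 2 h at 37°C, fluorescence read at 560/590 nm.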

IC50 (VCaP [1]) | IC50 (DU-145 [5]) | IC50 (LNCaP [6]) | Structure (SMILES) | Activity (VCaP [1]) | Ratio IC50 (LNCaP [2]) | Activity (CWR22R [3]) | Ratio IC50 (DU-145 [4]) | Activity (DU-145 [5]) | Activity (LNCaP [6]) | Ratio IC50 (CWR22R [7]) | Ratio IC50 (VCaP [8]) | Activity (HEK293) | IC50 (CWR22R [3])
 |  |  | N#Cc1ccc(NC(=O)c2ccc(S(=O)(=O)c3ccc(O)cc3)cc2)cc1C(F)(F)F | Dose-dependent effect | <=8 | Dose-dependent effect | <=8 | Dose-dependent effect | Dose-dependent effect | <=8 | <=8 |  | 
 |  |  | O=C(Nc1cccc(C(F)(F)F)c1)c1ccc(S(=O)(=O)c2ccc(O)cc2)cc1 | Dose-dependent effect | <=8 | Dose-dependent effect | <=8 | Dose-dependent effect | Dose-dependent effect | <=8 | <=8 |  | 
 |  |  | O=C(Nc1ccc([N+](=O)[O-])c(C(F)(F)F)c1)c1ccc(S(=O)(=O)c2ccc(O)cc2)cc1 | Dose-dependent effect | <=8 | Dose-dependent effect | <=8 | Dose-dependent effect | Dose-dependent effect | <=8 | <=8 |  | 
 |  |  | O=C(Nc1cc(C(F)(F)F)ccc1C(F)(F)F)c1ccc(S(=O)(=O)c2ccc(O)cc2)cc1 | Dose-dependent effect | <=8 | Dose-dependent effect | <=8 | Dose-dependent effect | Dose-dependent effect | <=8 | <=8 |  | 
 |  |  | N#Cc1ccc(NC(=O)c2ccc(S(=O)(=O)c3cccc(C(F)(F)F)c3)cc2)cc1C(F)(F)F | Dose-dependent effect | <=8 | Dose-dependent effect | <=8 | Dose-dependent effect | Dose-dependent effect | <=8 | <=8 |  | 
 |  |  | O=C(Nc1cccc(S(F)(F)(F)(F)F)c1)c1ccc(S(=O)(=O)c2ccc(O)cc2)cc1 | Dose-dependent effect | <=8 | Dose-dependent effect | <=8 | Dose-dependent effect | Dose-dependent effect | <=8 | <=8 |  | 
 |  |  | O=C(Nc1ccc(S(F)(F)(F)(F)F)cc1)c1ccc(Sc2ccc(O)cc2)cc1 | Dose-dependent effect | <=8 | Dose-dependent effect | <=8 | Dose-dependent effect | Dose-dependent effect | <=8 | <=8 | Toxic | 
 |  |  | O=C(Nc1cccc(S(F)(F)(F)(F)F)c1)c1ccc(Sc2ccc(O)cc2)cc1 | Dose-dependent effect | <=8 | Dose-dependent effect | <=8 | Dose-dependent effect | Dose-dependent effect | <=8 | <=8 |  | 
 |  |  | O=C(Nc1ccc(S(F)(F)(F)(F)F)cc1)c1ccc(S(=O)(=O)c2ccc(O)cc2)cc1 | Dose-dependent effect | <=8 | Dose-dependent effect | <=8 | Dose-dependent effect | Dose-dependent effect | <=8 | <=8 | > 50% | 
 |  |  | O=C(Nc1cccc(C(F)(F)F)c1)c1ccc(Sc2cccc(C(F)(F)F)c2)cc1 | Dose-dependent effect | <=8 | Dose-dependent effect | <=8 | Dose-dependent effect | Dose-dependent effect | <=8 | <=8 |  | 
 |  |  | O=C(Nc1ccc(C(F)(F)F)cc1)c1ccc(Sc2ccc(O)cc2)cc1 | Dose-dependent effect | <=8 | Dose-dependent effect | <=8 | Dose-dependent effect | Dose-dependent effect | <=8 | <=8 |  | 
 |  |  | O=C(Nc1ccc([N+](=O)[O-])c(C(F)(F)F)c1)c1ccc(Sc2ccc(O)cc2)cc1 | Dose-dependent effect | <=8 | Dose-dependent effect | <=8 | Dose-dependent effect | Dose-dependent effect | <=8 | <=8 |  | 
 |  |  | O=C(Nc1ccc(S(F)(F)(F)(F)F)cc1)c1ccc([S+]([O-])c2ccc(O)cc2)cc1 (configuration not stated) | Dose-dependent effect | <=8 | Dose-dependent effect | <=8 | Dose-dependent effect | Dose-dependent effect | <=8 | <=8 |  | 
 |  |  | N#Cc1ccc(NC(=O)c2ccc(Sc3cccc(C(F)(F)F)c3)cc2)cc1C(F)(F)F | Dose-dependent effect | <=8 | Dose-dependent effect | <=8 | Dose-dependent effect | Dose-dependent effect | <=8 | <=8 |  | 
 |  |  | O=C(Nc1ccccc1C(F)(F)F)c1ccc(Sc2ccc(O)cc2)cc1 | Dose-dependent effect | <=8 | Dose-dependent effect | <=8 | Dose-dependent effect | Dose-dependent effect | <=8 | <=8 |  | 
 |  |  | O=C(Nc1ccc(C(F)(F)F)cc1)c1ccc(S(=O)(=O)c2ccc(O)cc2)cc1 | Dose-dependent effect | <=8 | Dose-dependent effect | <=8 | Dose-dependent effect | Dose-dependent effect | <=8 | <=8 |  | 
 |  |  | O=C(Nc1ccccc1C(F)(F)F)c1ccc(S(=O)(=O)c2ccc(O)cc2)cc1 | Dose-dependent effect | <=8 | Dose-dependent effect | <=8 | Dose-dependent effect | Dose-dependent effect | <=8 | <=8 |  | 
 |  |  | N#Cc1ccc(NC(=O)c2ccc(Sc3ccc(O)cc3)cc2)cc1C(F)(F)F | Dose-dependent effect | <=8 | Dose-dependent effect | <=8 | Dose-dependent effect | Dose-dependent effect | <=8 | <=8 |  | 
 |  |  | O=C(Nc1cc(C(F)(F)F)ccc1C(F)(F)F)c1ccc(Sc2ccc(O)cc2)cc1 | Dose-dependent effect | <=8 | Dose-dependent effect | <=8 | Dose-dependent effect | Dose-dependent effect | <=8 | <=8 | Toxic | 
Nd(Insoluble) | Nd(Insoluble) | Nd(Insoluble) | O=C(Nc1cccc(C(F)(F)F)c1)c1ccc(S(=O)(=O)c2cccc(C(F)(F)F)c2)cc1 |  |  |  |  |  |  |  |  |  | Nd(Insoluble)
 |  |  | O=C(Nc1cccc(C(F)(F)F)c1)c1ccc(Sc2ccc(O)cc2)cc1 | Dose-dependent effect | <=8 | Dose-dependent effect | <=8 | Dose-dependent effect | Dose-dependent effect | <=8 | <=8 |  | 
 |  |  | O=C(Nc1cc(C(F)(F)F)cc(C(F)(F)F)c1)c1ccc(S(=O)(=O)c2ccc(O)cc2)cc1 | Dose-dependent effect | <=8 | Dose-dependent effect | <=8 | Dose-dependent effect | Dose-dependent effect | <=8 | <=8 |  | 
 |  |  | O=C(Nc1ccccc1C(F)(F)F)c1ccc([S+]([O-])c2ccc(O)cc2)cc1 (configuration not stated) | Dose-dependent effect |  | Dose-dependent effect |  | Dose-dependent effect | Dose-dependent effect |  |  |  | 
 |  |  | O=C(Nc1cc(C(F)(F)F)cc(C(F)(F)F)c1)c1ccc(Sc2ccc(O)cc2)cc1 | Dose-dependent effect | <=8 | Dose-dependent effect | <=8 | Dose-dependent effect | Dose-dependent effect | <=8 | <=8 |  | 
